Assay results taken from ChEMBL document CHEMBL3877241 (J Med Chem, 2016).
Active and inactive are the calls of the source. The calls are words filed in the database; no cut-off is given here.

How the values were obtained:
[1] = tested on: HEL 92.1.7; assay: Inhibition of colony formation in HEL 92.1.7 cells harboring JAK2 V617F mutant after 14 to 16 days; format: functional, cell-based; settings: Homo sapiens
How it was run: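 HEL cells (200 cells/mL) mixed into methylcellulose semi-solid medium with inhibitor at various concentrations. Incubated 14-16 days, then colonies counted. Data given as mean ± SEM.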

[2] = target: Mast/stem cell growth factor receptor Kit (Homo sapiens, UniProt P10721); assay: Inhibition of human KIT (I571 to D952 residues) expressed in bacterial expression system assessed as residual activity at 100 nM by KINOMEScan assay relative to control
Sequence of Mast/stem cell growth factor receptor Kit (P10721 whole entry, the tested form may be a part): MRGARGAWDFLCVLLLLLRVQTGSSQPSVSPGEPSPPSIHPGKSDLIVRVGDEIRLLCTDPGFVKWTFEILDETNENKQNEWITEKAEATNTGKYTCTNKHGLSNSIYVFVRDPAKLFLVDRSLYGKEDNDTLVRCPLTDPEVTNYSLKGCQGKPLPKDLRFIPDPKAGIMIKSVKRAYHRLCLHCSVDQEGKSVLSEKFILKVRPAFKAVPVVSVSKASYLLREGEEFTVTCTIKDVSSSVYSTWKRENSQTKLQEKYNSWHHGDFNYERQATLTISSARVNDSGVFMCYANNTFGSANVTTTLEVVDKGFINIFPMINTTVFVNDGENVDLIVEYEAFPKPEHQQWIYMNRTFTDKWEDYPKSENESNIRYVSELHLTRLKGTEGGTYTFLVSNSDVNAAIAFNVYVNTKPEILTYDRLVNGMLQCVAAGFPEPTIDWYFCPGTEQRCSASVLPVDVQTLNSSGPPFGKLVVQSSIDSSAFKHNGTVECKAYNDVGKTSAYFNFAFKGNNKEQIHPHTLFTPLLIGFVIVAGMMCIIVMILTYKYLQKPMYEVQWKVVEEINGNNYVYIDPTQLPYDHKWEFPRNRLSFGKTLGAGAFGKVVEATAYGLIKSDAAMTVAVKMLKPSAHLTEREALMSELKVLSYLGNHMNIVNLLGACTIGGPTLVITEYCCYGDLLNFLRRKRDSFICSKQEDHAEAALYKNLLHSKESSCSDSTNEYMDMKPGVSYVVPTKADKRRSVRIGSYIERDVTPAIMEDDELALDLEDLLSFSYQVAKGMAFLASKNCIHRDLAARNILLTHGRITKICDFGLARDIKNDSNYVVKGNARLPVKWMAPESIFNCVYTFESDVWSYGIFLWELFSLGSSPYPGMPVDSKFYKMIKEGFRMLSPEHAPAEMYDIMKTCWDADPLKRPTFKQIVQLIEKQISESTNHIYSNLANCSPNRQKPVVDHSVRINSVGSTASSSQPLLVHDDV
How it was run: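 Done by DiscoveRx as an ATP-site binding panel covering 97 kinases across the kinome. It measures binding rather than inhibition of phosphate transfer. The compound was tested at 100 nM, and the result is expressed as percent of control binding.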

[3] = target: T1, Protein deacetylase HDAC6 (Homo sapiens, UniProt Q9UBN7); assay: Inhibition of full length human recombinant N-terminal GST-tagged HDAC6 (1 to 1215 residues) expressed in sf9 cells preincubated with enzyme followed by fluorogenic Arg-His-Lys-Lys(Ac)-AMC substrate addition measured after 2 hrs by fluorescence assay
T1 sequence (Q9UBN7 whole entry): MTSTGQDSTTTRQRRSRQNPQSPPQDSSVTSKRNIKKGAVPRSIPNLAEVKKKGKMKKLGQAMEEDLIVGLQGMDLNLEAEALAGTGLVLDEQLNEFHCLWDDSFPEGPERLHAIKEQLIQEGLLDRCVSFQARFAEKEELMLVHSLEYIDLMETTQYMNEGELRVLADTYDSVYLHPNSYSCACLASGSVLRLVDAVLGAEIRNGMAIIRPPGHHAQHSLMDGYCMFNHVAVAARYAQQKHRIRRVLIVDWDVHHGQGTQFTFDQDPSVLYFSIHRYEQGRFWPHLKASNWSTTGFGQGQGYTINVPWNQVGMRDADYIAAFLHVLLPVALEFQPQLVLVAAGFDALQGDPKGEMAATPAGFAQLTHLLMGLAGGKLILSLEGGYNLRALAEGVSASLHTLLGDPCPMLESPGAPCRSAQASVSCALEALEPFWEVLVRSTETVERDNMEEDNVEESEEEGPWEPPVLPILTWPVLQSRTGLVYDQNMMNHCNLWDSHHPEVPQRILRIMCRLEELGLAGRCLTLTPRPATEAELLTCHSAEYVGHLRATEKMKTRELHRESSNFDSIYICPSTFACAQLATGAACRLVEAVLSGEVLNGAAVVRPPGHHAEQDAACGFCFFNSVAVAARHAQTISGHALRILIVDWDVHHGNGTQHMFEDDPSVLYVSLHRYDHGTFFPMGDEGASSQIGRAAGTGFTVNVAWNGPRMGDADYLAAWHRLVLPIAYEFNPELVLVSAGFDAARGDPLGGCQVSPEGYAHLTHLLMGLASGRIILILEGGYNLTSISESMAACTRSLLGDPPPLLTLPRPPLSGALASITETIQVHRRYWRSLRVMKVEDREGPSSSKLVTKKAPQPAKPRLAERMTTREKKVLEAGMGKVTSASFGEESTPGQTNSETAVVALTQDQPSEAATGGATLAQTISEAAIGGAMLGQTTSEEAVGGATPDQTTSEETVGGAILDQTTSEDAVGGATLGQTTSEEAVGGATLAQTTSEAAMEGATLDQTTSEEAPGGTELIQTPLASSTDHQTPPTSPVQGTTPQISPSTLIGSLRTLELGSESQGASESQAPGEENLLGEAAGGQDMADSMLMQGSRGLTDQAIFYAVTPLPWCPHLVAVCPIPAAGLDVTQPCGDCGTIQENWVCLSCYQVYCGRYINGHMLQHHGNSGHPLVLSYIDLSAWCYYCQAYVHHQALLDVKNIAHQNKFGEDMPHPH

[4] = target: Tyrosine-protein kinase JAK2 (Homo sapiens, UniProt O60674); assay: Inhibition of JAK2 in IL-6-stimulated human MOLM14 cells assessed as suppression of STAT3 phosphorylation at TY705 residue at 1.5 uM pretreated for 3 hrs followed by IL-6 stimulation by immunoblot method; format: cell-based; settings: MOLM-14
Sequence of Tyrosine-protein kinase JAK2 (O60674 whole entry): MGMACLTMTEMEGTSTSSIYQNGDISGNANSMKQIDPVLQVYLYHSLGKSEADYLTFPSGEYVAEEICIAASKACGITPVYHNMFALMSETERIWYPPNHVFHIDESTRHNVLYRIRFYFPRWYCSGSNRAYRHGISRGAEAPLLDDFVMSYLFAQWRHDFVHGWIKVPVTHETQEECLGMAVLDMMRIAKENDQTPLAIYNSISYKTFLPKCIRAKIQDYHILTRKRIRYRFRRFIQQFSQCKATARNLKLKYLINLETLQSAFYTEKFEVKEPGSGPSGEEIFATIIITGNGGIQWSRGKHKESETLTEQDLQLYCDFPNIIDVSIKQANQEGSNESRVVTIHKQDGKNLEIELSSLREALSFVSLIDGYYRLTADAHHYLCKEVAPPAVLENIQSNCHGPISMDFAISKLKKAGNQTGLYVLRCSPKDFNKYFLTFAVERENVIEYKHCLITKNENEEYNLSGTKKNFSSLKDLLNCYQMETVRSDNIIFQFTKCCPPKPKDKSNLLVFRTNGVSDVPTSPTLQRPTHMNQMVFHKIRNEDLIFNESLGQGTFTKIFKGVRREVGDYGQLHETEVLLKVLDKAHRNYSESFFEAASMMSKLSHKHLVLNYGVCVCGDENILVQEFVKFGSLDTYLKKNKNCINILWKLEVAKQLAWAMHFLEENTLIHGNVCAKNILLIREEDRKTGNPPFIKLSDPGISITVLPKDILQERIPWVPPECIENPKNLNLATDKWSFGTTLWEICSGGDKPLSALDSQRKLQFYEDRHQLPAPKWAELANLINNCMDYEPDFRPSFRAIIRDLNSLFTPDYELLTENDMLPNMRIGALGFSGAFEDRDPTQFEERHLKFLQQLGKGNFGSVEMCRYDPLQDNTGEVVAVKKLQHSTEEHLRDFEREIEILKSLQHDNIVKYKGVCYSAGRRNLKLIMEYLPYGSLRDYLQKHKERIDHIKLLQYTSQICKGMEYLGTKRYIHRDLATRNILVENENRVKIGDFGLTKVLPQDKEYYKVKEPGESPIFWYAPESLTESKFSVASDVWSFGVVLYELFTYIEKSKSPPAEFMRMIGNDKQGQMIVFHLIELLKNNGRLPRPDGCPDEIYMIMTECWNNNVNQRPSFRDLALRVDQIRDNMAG
How it was run: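 Cells (at least 3x10^6 per condition; KMS-12-BM or MOLM-14) pretreated with compound for 3 h, then stimulated with IL-6 10 ng/mL for 15 min. Cells lysed, equal protein run on SDS-PAGE and transferred to PVDF. Immunoblotted for p-STAT3 (Tyr705), with membranes re-probed for total STAT3. Reference JAK2 inhibitor control at 2 µM (KMS-12-BM) or 0.1 µM (MOLM-14).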

[5] = target: Polyamine deacetylase HDAC10 (Homo sapiens, UniProt Q969S8); assay: Inhibition of HDAC10 (unknown origin) preincubated with enzyme followed by fluorogenic Arg-His-Lys-Lys(Ac)-AMC substrate addition measured after 2 hrs by fluorescence assay
Sequence of Polyamine deacetylase HDAC10 (Q969S8 whole entry): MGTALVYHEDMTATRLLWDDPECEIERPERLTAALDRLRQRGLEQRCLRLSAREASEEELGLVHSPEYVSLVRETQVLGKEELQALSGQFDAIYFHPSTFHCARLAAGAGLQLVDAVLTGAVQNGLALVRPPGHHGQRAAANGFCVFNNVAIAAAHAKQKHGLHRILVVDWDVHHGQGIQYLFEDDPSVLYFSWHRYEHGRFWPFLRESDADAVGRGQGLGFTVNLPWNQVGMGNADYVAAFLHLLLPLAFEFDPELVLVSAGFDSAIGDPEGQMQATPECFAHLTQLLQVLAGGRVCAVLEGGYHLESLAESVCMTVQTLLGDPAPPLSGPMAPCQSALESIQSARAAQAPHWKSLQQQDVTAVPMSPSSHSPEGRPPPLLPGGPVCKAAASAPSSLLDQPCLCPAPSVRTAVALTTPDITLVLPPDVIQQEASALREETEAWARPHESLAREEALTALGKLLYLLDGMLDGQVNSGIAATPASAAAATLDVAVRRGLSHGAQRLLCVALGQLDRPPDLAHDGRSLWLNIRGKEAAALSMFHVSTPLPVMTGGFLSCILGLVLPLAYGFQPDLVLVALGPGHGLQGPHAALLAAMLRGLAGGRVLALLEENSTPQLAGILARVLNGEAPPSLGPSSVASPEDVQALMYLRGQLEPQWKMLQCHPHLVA

[6] = target: T2, Protein deacetylase HDAC6 (Homo sapiens) (UniProt Q9UBN7); assay: Inhibition of HDAC6 in human MOLM14 cells assessed as increase in acetylated tubulin level at 2 times antiproliferative IC50 after 16 to 48 hrs by immunoblot method; format: cell-based; settings: MOLM-14
T2 sequence (whole entry): T1 sequence (Q9UBN7 whole entry)
How it was run: (§1)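 KMS-12-BM or MOLM-14 cells (at least 3x10^6 per condition) treated at about 2x their proliferation IC50 in a time course of 0 to 48 h. Tubastatin (15 μM, 48 h) used as HDAC6 control. Lysates immunoblotted for acetyl-α-tubulin and acetyl-H3 (Lys9/Lys14); re-probed for α-tubulin and H3.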

[7] = target: T3, Non-receptor tyrosine-protein kinase TYK2 (Homo sapiens, UniProt P29597); assay: Inhibition of human TYK2 (V877 to C1187 residues) expressed in mammalian expression system by KINOMEScan assay
T3 sequence (P29597 whole entry, the tested form may be a part): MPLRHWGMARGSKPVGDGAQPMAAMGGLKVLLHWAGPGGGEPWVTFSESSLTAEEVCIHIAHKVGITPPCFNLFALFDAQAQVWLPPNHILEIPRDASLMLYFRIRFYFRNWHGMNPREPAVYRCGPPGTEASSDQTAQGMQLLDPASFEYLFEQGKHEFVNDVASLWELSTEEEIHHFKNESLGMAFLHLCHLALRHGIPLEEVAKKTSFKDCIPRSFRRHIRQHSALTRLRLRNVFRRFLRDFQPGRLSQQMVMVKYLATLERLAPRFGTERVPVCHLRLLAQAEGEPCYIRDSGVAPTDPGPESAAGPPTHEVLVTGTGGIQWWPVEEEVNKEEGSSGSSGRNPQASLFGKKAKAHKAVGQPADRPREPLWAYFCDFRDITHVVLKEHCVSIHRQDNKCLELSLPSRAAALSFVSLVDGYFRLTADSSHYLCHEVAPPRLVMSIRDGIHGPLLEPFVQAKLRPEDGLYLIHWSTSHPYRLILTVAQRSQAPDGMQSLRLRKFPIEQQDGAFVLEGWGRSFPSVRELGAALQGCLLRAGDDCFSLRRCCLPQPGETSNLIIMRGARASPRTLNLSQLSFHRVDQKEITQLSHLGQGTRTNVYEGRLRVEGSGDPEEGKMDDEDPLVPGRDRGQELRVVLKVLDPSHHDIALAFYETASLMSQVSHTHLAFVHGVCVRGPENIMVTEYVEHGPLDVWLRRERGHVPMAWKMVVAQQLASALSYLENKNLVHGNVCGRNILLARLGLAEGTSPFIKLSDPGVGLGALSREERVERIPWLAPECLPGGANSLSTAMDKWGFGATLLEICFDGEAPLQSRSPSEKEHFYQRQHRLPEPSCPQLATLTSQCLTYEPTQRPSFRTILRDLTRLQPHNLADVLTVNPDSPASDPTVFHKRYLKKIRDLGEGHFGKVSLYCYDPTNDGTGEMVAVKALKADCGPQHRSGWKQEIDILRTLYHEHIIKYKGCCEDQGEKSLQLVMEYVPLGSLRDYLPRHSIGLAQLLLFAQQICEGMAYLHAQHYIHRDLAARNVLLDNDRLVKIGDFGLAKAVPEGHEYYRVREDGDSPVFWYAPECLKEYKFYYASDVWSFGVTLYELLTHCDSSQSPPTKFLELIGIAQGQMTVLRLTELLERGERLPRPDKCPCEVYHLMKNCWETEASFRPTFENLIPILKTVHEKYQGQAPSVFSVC

[8] = target: T3, Non-receptor tyrosine-protein kinase TYK2; assay: Inhibition of TYK2 (unknown origin) at 0.1 uM preincubated for 20 mins followed by [33P]ATP addition measured after 120 mins by Hotspot assay relative to control
How it was run: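 Radiometric HotSpot kinase assay. Buffer: 20 mM HEPES pH 7.5, 10 mM MgCl2, 1 mM EGTA, 0.02% Brij35, 0.02 mg/mL BSA, 0.1 mM Na3VO4, 2 mM DTT, 1% DMSO. Compound added about 20 min before ATP/[33P]ATP (10 μM final). Reactions run 120 min at 25 °C, spotted on P81 filters and washed in phosphoric acid. Activity expressed relative to DMSO after background subtraction. Single-concentration panel at 100 nM in duplicate.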

[9] = target: T2, Protein deacetylase HDAC6 (Homo sapiens); assay: Inhibition of HDAC6 in human KMS-12-BM cells assessed as increase in acetylated tubulin level at 2 times antiproliferative IC50 up to 48 hrs by immunoblot method; format: cell-based; how it was run: as §1
[10] = Antiproliferative activity against human NKYS cells after 48 hrs by CellTiter-Glo assay; format: functional, cell-based
[11] = tested on: MOLM-14; assay: Induction of apoptosis in human MOLM14 cells assessed as early apoptotic cells at 3 uM after 48 hrs by Annexin-V FITC/propidium iodide staining based flow cytometry (reference value: 3.6 to 3.7%); format: functional
How it was run: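 MOLM-14 cells treated 48 h at the stated concentrations; doxorubicin as positive control. Stained with Annexin V-FITC and propidium iodide and analysed by flow cytometry (at least 10,000 events). Gated quadrants: Annexin V−/PI− viable, Annexin V+/PI− early apoptotic, Annexin V+/PI+ late apoptotic.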

O=C(CCCCCCOc1ccc2cc1COC/C=C/COCc1cccc(c1)-c1ccnc(n1)N2)NO
inhibition [1]: Dose-dependent effect
Activity [2]: 21%
IC50 [3]: 2.1 nM
inhibition [4]: Active
IC50 [5]: 80 nM
inhibition [6]: Active
IC50 [7]: 10 to 1000 nM
inhibition [8]: 56%
inhibition [9]: Active
IC50 [10]: 1080 nM
Activity [11]: 24.4%
